Experiments:
[1] = test system: Escherichia coli; assay: Bactericidal activity against Escherichia coli CECT 405 at 0.2 mg/disk after 24 hrs by paper disk-agar diffusion method; type: functional
Procedure, shortened: (§1)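 Each bacterial strain was taken from a 24-h culture on solid medium, reactivated in Nutrient Broth, and grown a further 24 h at 28 or 37 °C depending on the strain. 1 mL of suspension was mixed with 15 mL Plate Count Agar. Four 0.5 cm paper disks (0.2 mg/disk) were placed on the set agar. Controls were vehicle-only disks and tetracycline. Plates were incubated 24 h, dark, 28 or 37 °C. The inhibition zone was read in mm as the mean ± SE of three independent experiments.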

[2] = test system: Geotrichum candidum; assay: Fungicidal activity against Geotrichum candidum CCM 245 at 0.2 mg/disk after 72 hrs by paper disk-agar diffusion method; type: functional
Procedure, shortened: (§2)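 Fungi were grown on potato dextrose agar (PDA) for 7 days at 28 °C. Conidia were suspended to ~10⁶/mL in 0.05% Tween 80 in sterile water, and 1 mL was mixed into 15 mL PDA. Four 0.5 cm paper disks (0.2 mg/disk) were placed on the set agar. Controls were vehicle-only disks and benomyl at species-dependent doses. The inhibition zone was read in mm at 72 h as the mean ± SE of three independent experiments.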

[3] = test system: Phytophthora citrophthora; assay: Fungicidal activity against Phytophthora citrophthora CECT 2353 at 0.2 mg/disk after 72 hrs by paper disk-agar diffusion method; type: functional; procedure, shortened: as §2
[4] = test system: Escherichia coli; assay: Bactericidal activity against Escherichia coli CECT 100 at 0.2 mg/disk after 24 hrs by paper disk-agar diffusion method; type: functional; procedure, shortened: as §1
[5] = test system: Salmonella typhi; assay: Bactericidal activity against Salmonella typhi CECT 409 at 0.2 mg/disk after 24 hrs by paper disk-agar diffusion method; type: functional, Salmonella enterica subsp. enterica serovar Typhi
Procedure, shortened: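 Paper disk-agar diffusion, run in triplicate. 24-h culture reactivated in nutrient broth and grown a further 24 h at 28 or 37 °C by species. 1 mL suspension mixed into 15 mL plate count agar. Four 0.5 cm disks placed per plate, incubated 24 h in the dark. Inhibition zone (mm) reported as mean ± SE of three independent experiments; vehicle disks as negative control.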

[6] = test system: Bacillus cereus; assay: Bactericidal activity against Bacillus cereus CECT 148 at 0.2 mg/disk after 24 hrs by paper disk-agar diffusion method; type: functional; procedure, shortened: as §1
[7] = test system: Fusarium culmorum; assay: Fungicidal activity against Fusarium culmorum CCM 172 at 0.2 mg/disk after 72 hrs by paper disk-agar diffusion method; type: functional; procedure, shortened: as §2
[8] = test system: Aspergillus parasiticus; assay: Fungicidal activity against Aspergillus parasiticus CECT 2681 at 0.2 mg/disk after 72 hrs by paper disk-agar diffusion method; type: functional; procedure, shortened: as §2
[9] = test system: Trichoderma viride; assay: Fungicidal activity against Trichoderma viride CECT 2423 at 0.2 mg/disk after 72 hrs by paper disk-agar diffusion method; type: functional; procedure, shortened: as §2
[10] = test system: Staphylococcus aureus; assay: Bactericidal activity against Staphylococcus aureus CECT 86 at 0.2 mg/disk after 24 hrs by paper disk-agar diffusion method; type: functional; procedure, shortened: as §1
[11] = test system: Enterococcus faecalis; assay: Bactericidal activity against Enterococcus faecalis CECT 481 at 0.2 mg/disk after 24 hrs by paper disk-agar diffusion method; type: functional; procedure, shortened: as §1
[12] = test system: Pectobacterium carotovorum; assay: Bactericidal activity against Erwinia carotovora CECT 225 at 0.2 mg/disk after 24 hrs by paper disk-agar diffusion method; type: functional; procedure, shortened: as §1
[13] = test system: Salmonella typhi; assay: Bactericidal activity against Salmonella typhi CECT 409 at 0.2 mg/disk after 24 hrs by paper disk-agar diffusion method relative to control; type: functional, Salmonella enterica subsp. enterica serovar Typhi
[14] = test system: Escherichia coli; assay: Bactericidal activity against Escherichia coli CECT 405 at 0.2 mg/disk after 24 hrs by paper disk-agar diffusion method relative to control; type: functional

SMILES | inhibition zone (IZ) [1] [mm] | inhibition zone (IZ) [2] [mm] | inhibition zone (IZ) [3] [mm] | inhibition zone (IZ) [4] [mm] | inhibition zone (IZ) [5] [mm] | inhibition zone (IZ) [6] [mm] | inhibition zone (IZ) [7] [mm] | inhibition zone (IZ) [8] [mm] | inhibition zone (IZ) [9] [mm] | inhibition zone (IZ) [10] [mm] | inhibition zone (IZ) [11] [mm] | inhibition zone (IZ) [12] [mm] | Activity [13] [%] | Activity [14] [%]
COc1cc2c(cc1OC)C(CCCCCOC(=O)c1ccccc1)N(C)CC2 (configuration not stated) | 9.83 | 6.75 | 0 | 11 | 9.67 | 10.83 | 7 | 0 | 7.25 | 10.67 | 9.83 | 12.17 |  | 
COc1cc2c(cc1OC)C(CCCCCOC(=O)c1ccc(F)cc1)N(C)CC2 (configuration not stated) | 13.67 | 7 | 0 | 14 | 14.83 | 13 | 8 | 0 | 7 | 13.67 | 13.67 | 13.5 | 61 | 
COc1cc2c(cc1OC)C(CCCCCOC(=O)c1ccc(Cl)cc1)N(C)CC2 (configuration not stated) | 11.5 | 12.33 | 10.33 | 13.67 |  | 13 | 6.67 | 0 | 9 | 12.67 | 11.67 | 12.67 |  | 
COc1ccc(C(=O)OCCCCCC2c3cc(OC)c(OC)cc3CCN2C)cc1 (configuration not stated) | 11.33 | 7.33 | 0 | 10.83 |  | 10.33 | 5.5 | 0 | 5.5 | 11.33 | 11.33 | 10.33 |  | 
COc1cc2c(cc1OC)C(CCCCCOC(=O)CCc1ccccc1)N(C)CC2 (configuration not stated) | 8.67 | 7.83 | 6.67 | 11.33 |  | 10.33 | 6.33 | 0 | 8 | 9.67 | 8.67 | 10.67 |  | 
COc1cc2c(cc1OC)C(CCCCCOC(=O)CCc1ccc(Cl)cc1)N(C)CC2 (configuration not stated) | 9.17 | 8.5 | 8.5 | 8.67 | 8.17 | 11 | 9.5 | 0 | 9 | 8.67 | 8.33 | 11 |  | 
COc1ccc(CCC(=O)OCCCCCC2c3cc(OC)c(OC)cc3CCN2C)cc1 (configuration not stated) | 7.33 | 5.75 | 0 | 7 | 8 | 8.5 | 6.5 | 0 | 6 | 7.83 | 7 | 11.33 |  | 
COc1cc2c(cc1OC)C(CCCCCOC(=O)NCCc1ccccc1)N(C)CC2 (configuration not stated) | 14 | 7.67 | 0 | 10.67 | 13.5 | 10.17 | 0 | 0 | 0 | 14 | 13.67 | 11 |  | 
COc1cc2c(cc1OC)C(CCCCCOC(=O)NCCc1ccc(F)cc1)N(C)CC2 (configuration not stated) | 16 | 7.67 | 0 | 11.33 | 14.83 | 11.33 | 0 | 0 | 0 | 15.33 | 15 | 11.67 | 61 | 62
COc1cc2c(cc1OC)C(CCCCCOC(=O)NCCc1ccc(Cl)cc1)N(C)CC2 (configuration not stated) | 17.67 | 10 | 6.25 | 12.33 |  | 14.67 | 15 | 0 | 7 | 16.33 | 17 | 18.33 | 75 | 75
COc1ccc(CCNC(=O)OCCCCCC2c3cc(OC)c(OC)cc3CCN2C)cc1 (configuration not stated) | 13.33 | 7 | 0 | 10.67 |  | 12 | 0 | 0 | 0 | 9 | 11 | 17 |  | 
CCCCC1=[N+](C)CCc2cc(OC)c(OC)cc21 | 7 |  |  | 0 | 6.75 | 7 |  |  |  | 7 | 7 | 7 |  | 
CCCCC1c2cc(OC)c(OC)cc2CCN1C (configuration not stated) | 6 | 0 | 0 | 0 | 6.25 | 6 | 5.5 | 0 | 0 | 6 | 7 | 6 |  | 
COC(=O)CCCCC1=[N+](C)CCc2cc(OC)c(OC)cc21 | 0 |  |  | 0 | 0 | 6.33 |  |  |  | 0 | 0 | 5.5 |  | 
COC(=O)CCCCC1c2cc(OC)c(OC)cc2CCN1C (configuration not stated) | 0 |  |  | 5.83 | 0 | 6.33 |  |  |  | 5.5 | 0 | 0 |  | 
CN(C)[C@@H]1C(O)=C(C(N)=O)C(=O)[C@@]2(O)C(O)=C3C(=O)c4c(O)cccc4[C@@](C)(O)[C@H]3C[C@@H]12 [TETRACYCLINE] | 25.67 |  |  | 25.67 | 24.33 | 23.33 |  |  |  | 27 | 31.17 | 34.67 |  | 
